B1: tRNA (parent)
chain: GUUCCGUUGGCGUAAUGGUAACGCGUCUCCCUCCUAAGGAGAAGACUGCGGGUUCGAGUCCCGUACGGAACG

The record followed here is the RNAGym collection of RNA variant scans (doi:10.1038/s41586-018-0170-7).

In the data set the parent is B1. Kind of data set: yeast fitness, log relative to wild type (ln ratio); higher = fitter; tRNA-Arg(CCU), competitive growth, 37 C, 1 M NaCl. The method in brief: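 Two independent transformations put a combinatorial tRNA-Arg(CCU) variant library on a HIS3 centromeric plasmid into BY4742 lacking the chromosomal gene. Pools were grown in SC-HIS at 30 °C for 4 generations, then in SC-HIS 1M NaCl at 37 °C for ~6.5 generations (~26.5 h), with three outputs taken per input. Fitness compares a genotype's generations with the wild type's as a natural log ratio. Those generations are OD-scaled log2 output/input frequencies, inverse-variance weighted across replicates, from 125 bp paired-end Illumina counts.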
Consider U2G C46U C66A A70G, for which the “yeast fitness (ln)” value was -0.0687. To U2G G6A C27U C46U C66A A70U belongs -0.134; to U2G G6A C27U C46U C66A A70G, -0.16. In the case of U2G G6A A43C C66U A70U C71U, the “yeast fitness (ln)” value is -0.49. In the case of U2G C46U C66A A69G A70U C71U, the “yeast fitness (ln)” value was -0.34. Regarding U2G G6A A43C A69G C71U, the “yeast fitness (ln)” value is -0.364. To U2G C46U C66A A70U C71U belongs -0.0966; to U2G G6A A69G, -0.135.

Turning to U2G G6A C27U, the “yeast fitness (ln)” value was -0.0425. Under U2G C46U A70U C71U stands -0.0115; under U2G G6A C27U C66A C71U, -0.216.

In the case of U2G C66U A69G, the “yeast fitness (ln)” value was -0.195. To U2G G6A C66A A69G A70U belongs -0.0595; to U2G C66A A70G C71U, -0.168. Take U2G G6A C27U C66A A69G A70G C71U: the “yeast fitness (ln)” value was -0.249.

Take U2G C46U C66U A69G A70G C71U: the “yeast fitness (ln)” value was -0.114. For the variant U2G G6A A43C C66A A70U, the “yeast fitness (ln)” value was -0.12.

In the case of U2G G6A A43C C66A A70G, the “yeast fitness (ln)” value is -0.187.

As to U2G C46U C71U, the “yeast fitness (ln)” value was -0.0759. For U2G G6A C27U A70G, the “yeast fitness (ln)” value was -0.112.

For the variant U2G G6A C27U A70U, the “yeast fitness (ln)” value is -0.283. To U2G G6A C46U A69G A70G C71U belongs -0.154.

Consider U2G C66A A70G, for which the “yeast fitness (ln)” value was -0.0918. U2G C66A A70U: the “yeast fitness (ln)” value was -0.157. To U2G G6A A43C C46U C66A A69G A70U belongs -0.0569. Under U2G G6A C27U A43C C46U A70G stands -0.145. Regarding U2G G6A C27U A43C C46U A70U, the “yeast fitness (ln)” value was -0.119. With U2G G6A A43C C66U A70G, the “yeast fitness (ln)” value is -0.147. Under U2G G6A A43C C66U A70U stands -0.0213. To U2G G6A A43C C66U C71U belongs -0.388; to U2G C46U C66U A70U C71U, -0.28. Consider U2G G6A C46U C66U A70G C71U, for which the “yeast fitness (ln)” value is -0.35. As to U2G G6A A43C C66A C71U, the “yeast fitness (ln)” value is -0.347. With U2G G6A A43C C46U C66A A69G A70G C71U, the “yeast fitness (ln)” value is -0.212. Under U2G C66U A69G A70U C71U stands -0.381; under U2G G6A C27U A69G A70U, -0.151.

Turning to U2G G6A C27U A69G A70G, the “yeast fitness (ln)” value is -0.193. Under U2G G6A C27U A43C C46U C66U A69G A70G C71U stands -0.289; under U2G G6A C27U C46U C66U A70G C71U, -0.165. Consider U2G G6A C66A A70G C71U, for which the “yeast fitness (ln)” value is -0.17. Under U2G C66U stands -0.0538; under U2G C66A, -0.0285. Under U2G G6A C27U A43C C46U C66U A70G C71U stands -0.194; under U2G G6A C27U C66A A69G A70U, -0.287; under U2G C46U C66A, -0.0933. For the variant U2G C46U C66U, the “yeast fitness (ln)” value was -0.0936. In the case of U2G G6A A43C C46U C66A A69G A70U C71U, the “yeast fitness (ln)” value is -0.381. Under U2G G6A C27U A43C C46U A70U C71U stands -0.176; under U2G G6A A43C C46U C66U A69G A70G, -0.199. Take U2G G6A A43C C46U C66U A69G A70U: the “yeast fitness (ln)” value was -0.0409.

U2G G6A C46U C66U A69G A70G C71U: the “yeast fitness (ln)” value was -0.188. To U2G G6A C46U C66A A69G A70U C71U belongs -0.382. Take U2G G6U A43C: the “yeast fitness (ln)” value is -0.129. Regarding U2G G6A C27U C46U A69G A70U C71U, the “yeast fitness (ln)” value was -0.368. To U2G G6A A43C C66U A70G C71U belongs -0.186; to U2G G6A C46U C66U, -0.0595.

Regarding U2G G6A C46U C66A, the “yeast fitness (ln)” value was -0.093. As to U2G G6A C27U C46U C66A A69G C71U, the “yeast fitness (ln)” value is -0.325.

As for U2G C46U C66U A69G, the “yeast fitness (ln)” value was -0.119.

Consider U2G G6A C27U C46U A70U C71U, for which the “yeast fitness (ln)” value was -0.143. In the case of U2G G6A C27U C66A A70G C71U, the “yeast fitness (ln)” value was -0.149. With U2G C46U C66A C71U, the “yeast fitness (ln)” value was -0.0426.

Turning to U2G G6A C27U A43C C66U A70U C71U, the “yeast fitness (ln)” value was -0.339. On to U2G G6A C27U C71U, for which the “yeast fitness (ln)” value was -0.156. With U2G G6A C46U, the “yeast fitness (ln)” value is -0.0244.

Consider U2G G6A C66U A70U, for which the “yeast fitness (ln)” value was 0.001. Under U2G G6A C66U A70G stands -0.0683; under U2G C66U A69G A70U, -0.285; under U2G C66U A69G A70G, -0.151.

On to U2G G6A C27U A43C C66A A70G, for which the “yeast fitness (ln)” value was -0.195.

As to U2G G6A C27U A43C C66A A70U, the “yeast fitness (ln)” value was -0.176. For the variant U2G C46U A69G A70U C71U, the “yeast fitness (ln)” value was -0.191. To U2G G6A C27U C66U belongs -0.0928; to U2G G6A C27U C66A, -0.186. In the case of U2G G6A C27U A43C C66U C71U, the “yeast fitness (ln)” value is -0.373. In the case of U2G G6A C27U A43C C46U C66A A70U C71U, the “yeast fitness (ln)” value was -0.331.

As for U2G G6A C46U C66U C71U, the “yeast fitness (ln)” value was -0.082.

As to U2G G6A C27U C66U A69G, the “yeast fitness (ln)” value is -0.193. In the case of U2G G6A C27U C46U C66U C71U, the “yeast fitness (ln)” value was -0.17. For U2G G6A C27U C46U A69G C71U, the “yeast fitness (ln)” value was -0.174. As to U2G C46U A70U, the “yeast fitness (ln)” value was -0.00122. To U2G C46U A70G belongs -0.0123. On to U2G G6A C27U A43C C66A A69G C71U, for which the “yeast fitness (ln)” value is -0.379. U2G G6A C27U A43C C66U A69G A70G C71U: the “yeast fitness (ln)” value is -0.386.
